According to ChEMBL document CHEMBL1126625, “7-Azetidinylquinolones as antibacterial agents. Synthesis and structure-activity relationships” (J Med Chem, 1993):
≈ marks a conversion by molar mass, not a printed value.

Columns and labels:
Mus musculus [1] = test: Blood level after oral administration in mice (50 mg/kg) was determined by bioassay procedure and represent total activity present in the serum; type: ADME, organism-based; conditions: in vivo
How it was run: (§1)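 Single oral dose of 50 mg/kg to mice. Blood taken from groups of six mice at 0.5, 1, 2 and 4 h after dosing. Serum levels measured by disk agar diffusion bioassay with Bacillus subtilis ATCC 6633 on Seed Agar, plates incubated 18 h at 37 °C, giving total activity in serum. AUC 0-4 h expressed as μg/mL […].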

Bacillus cereus = test: Minimum inhibitory concentration (MIC) preventing growth of Bacillus cereus; type: functional
Bacillus subtilis = test: Minimum inhibitory concentration (MIC) preventing growth of Bacillus subtilis; type: functional
Escherichia coli [2] = test: Minimum inhibitory concentration (MIC)preventing growth of Escherichia coli; type: functional
Escherichia coli [3] = test: Efficacy on systemic infections after oral administration in mice was determined against Escherichia coli HM-42; type: functional
How it was run: (§2)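 Mouse protection test using 4 groups of 10 mice. Mice were infected intraperitoneally with a bacterial suspension slightly above LD100. A single oral dose was given immediately after infection, with four doses, one per group, chosen from in vitro activity. Survival was scored after one week, and ED50 (total mg/kg protecting 50% of mice) was interpolated from group survival rates.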

Klebsiella pneumoniae = test: Minimum inhibitory concentration (MIC)preventing growth of Klebsiella pneumoniae; type: functional
Morganella morganii = test: Minimum inhibitory concentration (MIC) preventing growth of Morganella morganii; type: functional
Pseudomonas aeruginosa [4] = test: Efficacy on systemic infections after oral administration in mice was determined against Pseudomonas aeruginosa HS-116; type: functional; how it was run: as §2
Proteus vulgaris = test: Minimum inhibitory concentration (MIC) preventing growth of Proteus vulgaris; type: functional
[5] = tested on: Staphylococcus epidermidis; test: Minimum inhibitory concentration (MIC) preventing growth of Staphylococcus epidermidis; type: functional
Staphylococcus aureus [6] = test: Minimum inhibitory concentration (MIC) preventing growth of […]; type: functional
Staphylococcus aureus [7] = test: Efficacy on systemic infections after oral administration in mice was determined against […] HS-93; type: functional; how it was run: as §2
Enterococcus faecalis = test: Minimum inhibitory concentration (MIC) preventing growth of Streptococcus faecalis ATCC 10541; type: functional
Enterobacter cloacae = test: Minimum inhibitory concentration (MIC)preventing growth of Enterobacter cloacae; type: functional
Pseudomonas aeruginosa [8] = test: Minimum inhibitory concentration (MIC)preventing growth of Pseudomonas aeruginosa; type: functional
Mus musculus [9] = test: Blood level after oral administration in mice (50 mg/kg) was determined (area under the concentration-time curve recorded at 0.5, 1, 2, and 4 hour after dosing); type: ADME, organism-based; design: dose 50 mg/kg, time < 4 hr, route oral; conditions: in vivo; how it was run: as §1

AUC (Mus musculus [1]) | MIC (Bacillus cereus) | MIC (Bacillus subtilis) | MIC (Escherichia coli [2]) | MIC (Klebsiella pneumoniae) | MIC (Morganella morganii) | MIC (Proteus vulgaris) | MIC [5] | MIC (Staphylococcus aureus [6]) | MIC (Enterococcus faecalis) | MIC (Enterobacter cloacae) | MIC (Pseudomonas aeruginosa [8]) | AUC (Mus musculus [9]) | Compound | ED50 (Escherichia coli [3]) | ED50 (Pseudomonas aeruginosa [4]) | ED50 (Staphylococcus aureus [7])
2800 ng·h/mL | 0.06 µg/mL (≈ 0.164 µM) | 0.06 µg/mL (≈ 0.164 µM) | 0.03 µg/mL (≈ 0.082 µM) | 0.03 µg/mL (≈ 0.082 µM) | 0.03 µg/mL (≈ 0.082 µM) | 0.12 µg/mL (≈ 0.328 µM) | 0.06 µg/mL (≈ 0.164 µM) | 0.06 µg/mL (≈ 0.164 µM) | 0.25 µg/mL (≈ 0.683 µM) | 0.03 µg/mL (≈ 0.082 µM) | 0.25 µg/mL (≈ 0.683 µM) | – | CC1(N)CN(c2c(F)cc3c(=O)c(C(=O)O)cn(C4CC4)c3c2Cl)C1 | 2 mg/kg | 59.8 mg/kg | 4.1 mg/kg
11300 ng·h/mL | 0.12 µg/mL (≈ 0.344 µM) | 0.015 µg/mL (≈ 0.0431 µM) | 0.06 µg/mL (≈ 0.172 µM) | 0.015 µg/mL (≈ 0.0431 µM) | 0.12 µg/mL (≈ 0.344 µM) | 0.25 µg/mL (≈ 0.718 µM) | 0.12 µg/mL (≈ 0.344 µM) | 0.12 µg/mL (≈ 0.344 µM) | 1 µg/mL (≈ 2.87 µM) | 0.12 µg/mL (≈ 0.344 µM) | 2 µg/mL (≈ 5.74 µM) | – | CC1(N)CN(c2nc3c(cc2F)c(=O)c(C(=O)O)cn3C(C)(C)C)C1 | – | – | –
– | 0.12 µg/mL (≈ 0.347 µM) | 0.015 µg/mL (≈ 0.0434 µM) | 0.06 µg/mL (≈ 0.174 µM) | 0.015 µg/mL (≈ 0.0434 µM) | 0.12 µg/mL (≈ 0.347 µM) | 0.12 µg/mL (≈ 0.347 µM) | 0.12 µg/mL (≈ 0.347 µM) | 0.12 µg/mL (≈ 0.347 µM) | 1 µg/mL (≈ 2.9 µM) | 0.06 µg/mL (≈ 0.174 µM) | 2 µg/mL (≈ 5.79 µM) | 10600 ng·h/mL | CN(C)C1CN(c2cc3c(cc2F)c(=O)c(C(=O)O)cn3C2CC2)C1 | 1.3 mg/kg | 44.5 mg/kg | 35.6 mg/kg

Continued, compound first:

Compound | AUC (Mus musculus [1]) | MIC (Bacillus cereus) | MIC (Bacillus subtilis) | MIC (Escherichia coli [2]) | MIC (Klebsiella pneumoniae) | MIC (Morganella morganii) | MIC (Proteus vulgaris) | MIC [5] | MIC (Staphylococcus aureus [6]) | MIC (Enterococcus faecalis) | MIC (Enterobacter cloacae) | MIC (Pseudomonas aeruginosa [8]) | AUC (Mus musculus [9]) | ED50 (Escherichia coli [3]) | ED50 (Pseudomonas aeruginosa [4]) | ED50 (Staphylococcus aureus [7])
CNC1CN(c2c(F)cc3c(=O)c(C(=O)O)cn(C4CC4)c3c2Cl)C1 | 4000 ng·h/mL | 0.12 µg/mL (≈ 0.328 µM) | 0.015 µg/mL (≈ 0.041 µM) | 0.015 µg/mL (≈ 0.041 µM) | 0.12 µg/mL (≈ 0.328 µM) | 0.015 µg/mL (≈ 0.041 µM) | 0.015 µg/mL (≈ 0.041 µM) | 0.06 µg/mL (≈ 0.164 µM) | 0.06 µg/mL (≈ 0.164 µM) | 0.25 µg/mL (≈ 0.683 µM) | 0.015 µg/mL (≈ 0.041 µM) | 0.25 µg/mL (≈ 0.683 µM) | – | 2 mg/kg | 39 mg/kg | 15.2 mg/kg
CC1(N)CN(c2nc3c(cc2F)c(=O)c(C(=O)O)cn3-c2ccc(F)cc2F)C1 | 46400 ng·h/mL | 0.12 µg/mL (≈ 0.297 µM) | 0.06 µg/mL (≈ 0.148 µM) | 0.12 µg/mL (≈ 0.297 µM) | 0.06 µg/mL (≈ 0.148 µM) | 0.25 µg/mL (≈ 0.618 µM) | 0.5 µg/mL (≈ 1.24 µM) | 0.12 µg/mL (≈ 0.297 µM) | 0.12 µg/mL (≈ 0.297 µM) | 0.5 µg/mL (≈ 1.24 µM) | 0.12 µg/mL (≈ 0.297 µM) | 1 µg/mL (≈ 2.47 µM) | – | 3.1 mg/kg | 108 mg/kg | 6.7 mg/kg
NC1CN(c2c(F)cc3c(=O)c(C(=O)O)cn(-c4ccc(F)cc4F)c3c2Cl)C1 | 13000 ng·h/mL | 0.015 µg/mL (≈ 0.0354 µM) | 0.015 µg/mL (≈ 0.0354 µM) | 0.015 µg/mL (≈ 0.0354 µM) | 0.015 µg/mL (≈ 0.0354 µM) | 0.015 µg/mL (≈ 0.0354 µM) | 0.015 µg/mL (≈ 0.0354 µM) | 0.015 µg/mL (≈ 0.0354 µM) | 0.015 µg/mL (≈ 0.0354 µM) | 0.06 µg/mL (≈ 0.142 µM) | 0.015 µg/mL (≈ 0.0354 µM) | 0.12 µg/mL (≈ 0.283 µM) | – | 2.3 mg/kg | 55 mg/kg | 1.7 mg/kg
CNC1(C)CN(c2cc3c(cc2F)c(=O)c(C(=O)O)cn3C(C)(C)C)C1 | 4600 ng·h/mL | 0.25 µg/mL (≈ 0.692 µM) | 0.06 µg/mL (≈ 0.166 µM) | 0.25 µg/mL (≈ 0.692 µM) | 0.06 µg/mL (≈ 0.166 µM) | 0.5 µg/mL (≈ 1.38 µM) | 0.5 µg/mL (≈ 1.38 µM) | 0.25 µg/mL (≈ 0.692 µM) | 0.25 µg/mL (≈ 0.692 µM) | 0.5 µg/mL (≈ 1.38 µM) | 0.25 µg/mL (≈ 0.692 µM) | 4 µg/mL (≈ 11.1 µM) | – | – | – | –
CC1(N)CN(c2cc3c(cc2F)c(=O)c(C(=O)O)cn3C(C)(C)C)C1 | 5400 ng·h/mL | 0.25 µg/mL (≈ 0.72 µM) | 0.06 µg/mL (≈ 0.173 µM) | 0.12 µg/mL (≈ 0.345 µM) | 0.12 µg/mL (≈ 0.345 µM) | 0.25 µg/mL (≈ 0.72 µM) | 0.25 µg/mL (≈ 0.72 µM) | 0.12 µg/mL (≈ 0.345 µM) | 0.25 µg/mL (≈ 0.72 µM) | 0.5 µg/mL (≈ 1.44 µM) | 0.25 µg/mL (≈ 0.72 µM) | 2 µg/mL (≈ 5.76 µM) | – | – | – | –
